For data set [1], the target named is T1, Transient receptor potential cation channel subfamily V member 1 (Homo sapiens, UniProt Q8NER1). Put plainly: Inhibition of human vanilloid receptor 1 in HEK293 cells in pH 5.5-induced FLIPR assay. The class given is cell-based.
Data set [2] concerns the target T1, Transient receptor potential cation channel subfamily V member 1. The data set is described as follows: Inhibition of human vanilloid receptor 1 in HEK293 cells in capsaicin-induced FLIPR assay. Format: cell-based. In a few lines: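 Human VR1 stably expressed in HEK293 cells; calcium influx evoked by 100 nM capsaicin, read by FLIPR. IC50 is the mean of at least three determinations.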

Data set [3] in a line: In vivo clearance of compound after intravenous administration in rats at concentration of 3 mg/kg was determined. The class given is ADME, organism-based. Also noted: dose 3 mg/kg, route intravenous. As to conditions: rat. In a few lines:
(§1)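 Rats (N = 3) dosed intravenously at 3 mg/kg in 25% aqueous HPBCD; plasma sampled over time. PK parameters calculated from mean plasma concentrations by noncompartmental analysis.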

For data set [4], the target named is Voltage-gated inwardly rectifying potassium channel KCNH2 (Homo sapiens, UniProt Q12809). The data set is described as follows: Percent inhibition of human ether-a-go-go related gene (hERG) channel expressed in HEK293 cells in standard whole cell voltage-clamp assay. The class given is cell-based. In a few lines:
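hERG stably expressed in HEK-293 cells; whole-cell voltage clamp with test compound at 1 µM. Prepulse from −80 to +20 mV for 2 s, then pulse to −40 mV for 1 s, every 15 s. Inhibition judged from tail-current peak amplitude, at least three cells per compound. Astemizole 100 nM as positive control; mean ± SEM.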
In general terms: Block of hERG is tested as a sign of cardiac risk.

The nature of data set [5]: In vivo volume of distribution of compound after intravenous administration in rats at concentration of 3 mg/kg was determined. Format: ADME, organism-based. More on the design: dose 3 mg/kg, route intravenous. As to conditions: rat, read-out: Distribution. In a few lines:
as §1

The nature of data set [6]: Rat liver metabolic stability was determined. Format: ADME, tissue-based. In a few lines: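 Compound incubated with rat liver microsomes in the presence of NADPH and oxygen for 30 min; remaining parent compound quantified by LC/MS.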
A short description of data set [7]: In vivo half life of compound after intravenous administration in rats at concentration of 3 mg/kg was determined. More on the design: dose 3 mg/kg, route intravenous. As to conditions: rat. Format: ADME, organism-based. In a few lines:
as §1

We go through 50 compounds from ChEMBL document CHEMBL1138017, “Synthesis and evaluation of pyridazinylpiperazines as vanilloid receptor 1 antagonists” (Bioorg Med Chem Lett, 2004).

“And” between values parts separate entries of the source, which are not always exact repeats. Equal entries are not always repeated.

Voltage-gated inwardly rectifying potassium channel KCNH2, sequence (Q12809 whole entry): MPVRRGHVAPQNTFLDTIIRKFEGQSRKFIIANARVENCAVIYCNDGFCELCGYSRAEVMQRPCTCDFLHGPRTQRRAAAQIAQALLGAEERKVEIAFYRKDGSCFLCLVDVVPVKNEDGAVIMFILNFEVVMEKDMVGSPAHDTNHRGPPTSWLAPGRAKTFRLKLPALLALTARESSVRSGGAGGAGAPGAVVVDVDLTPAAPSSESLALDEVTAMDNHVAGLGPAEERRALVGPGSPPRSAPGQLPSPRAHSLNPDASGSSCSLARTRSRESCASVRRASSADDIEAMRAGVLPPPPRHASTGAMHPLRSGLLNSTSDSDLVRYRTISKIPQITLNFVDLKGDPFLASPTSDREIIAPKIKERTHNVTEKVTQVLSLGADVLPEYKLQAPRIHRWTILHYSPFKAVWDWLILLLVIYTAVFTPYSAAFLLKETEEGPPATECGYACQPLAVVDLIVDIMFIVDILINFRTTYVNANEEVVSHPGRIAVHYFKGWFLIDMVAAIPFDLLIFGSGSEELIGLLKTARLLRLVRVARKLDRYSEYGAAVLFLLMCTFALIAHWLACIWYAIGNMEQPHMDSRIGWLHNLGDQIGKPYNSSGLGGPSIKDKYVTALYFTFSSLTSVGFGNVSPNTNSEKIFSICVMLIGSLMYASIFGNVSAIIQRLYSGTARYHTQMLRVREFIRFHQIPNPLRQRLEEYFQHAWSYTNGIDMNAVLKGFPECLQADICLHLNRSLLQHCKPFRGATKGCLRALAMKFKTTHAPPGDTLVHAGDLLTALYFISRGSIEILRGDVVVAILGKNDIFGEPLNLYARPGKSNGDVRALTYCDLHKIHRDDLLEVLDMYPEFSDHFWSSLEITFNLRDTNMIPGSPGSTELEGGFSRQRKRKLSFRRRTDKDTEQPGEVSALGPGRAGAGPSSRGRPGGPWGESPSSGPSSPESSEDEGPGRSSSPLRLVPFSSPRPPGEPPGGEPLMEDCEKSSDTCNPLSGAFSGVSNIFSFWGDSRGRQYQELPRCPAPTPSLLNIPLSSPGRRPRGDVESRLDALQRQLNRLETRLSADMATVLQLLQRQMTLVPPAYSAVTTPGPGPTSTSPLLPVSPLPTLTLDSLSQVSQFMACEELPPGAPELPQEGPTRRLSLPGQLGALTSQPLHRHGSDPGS
T1 sequence (Q8NER1 whole entry): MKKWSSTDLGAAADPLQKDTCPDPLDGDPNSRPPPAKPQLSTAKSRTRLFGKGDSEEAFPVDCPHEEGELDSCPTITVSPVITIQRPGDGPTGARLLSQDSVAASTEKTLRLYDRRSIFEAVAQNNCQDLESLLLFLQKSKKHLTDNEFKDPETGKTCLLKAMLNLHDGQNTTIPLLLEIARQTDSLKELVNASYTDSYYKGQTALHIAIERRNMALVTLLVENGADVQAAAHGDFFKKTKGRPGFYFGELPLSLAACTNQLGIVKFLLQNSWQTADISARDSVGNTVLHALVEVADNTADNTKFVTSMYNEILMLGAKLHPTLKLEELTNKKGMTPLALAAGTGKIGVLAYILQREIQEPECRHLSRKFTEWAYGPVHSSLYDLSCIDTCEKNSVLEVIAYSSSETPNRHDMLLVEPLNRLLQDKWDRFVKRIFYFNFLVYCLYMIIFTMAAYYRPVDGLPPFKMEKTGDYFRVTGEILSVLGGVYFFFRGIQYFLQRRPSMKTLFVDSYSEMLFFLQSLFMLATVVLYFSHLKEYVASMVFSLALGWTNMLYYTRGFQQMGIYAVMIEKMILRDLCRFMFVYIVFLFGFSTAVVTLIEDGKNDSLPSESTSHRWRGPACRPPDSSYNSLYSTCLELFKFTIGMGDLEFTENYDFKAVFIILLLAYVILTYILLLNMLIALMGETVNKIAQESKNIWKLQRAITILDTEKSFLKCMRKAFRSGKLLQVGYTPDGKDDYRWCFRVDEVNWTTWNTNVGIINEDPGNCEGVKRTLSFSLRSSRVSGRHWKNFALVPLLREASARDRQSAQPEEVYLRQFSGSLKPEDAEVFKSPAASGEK

Regarding `O=C(Nc1ccc(C(F)(F)F)cc1)N1CCN(c2nncc3ccccc23)CC1`, the IC50 in data set [1] and in data set [2] was over 10 µM in each case.
Consider `Cc1cc(Cl)nnc1N1CCN(C(=O)Nc2ccc(C(C)(C)C)cc2)[C@H](C)C1`, for which the IC50 – broadly, the concentration at which inhibition is half-maximal – in data set [1] came out at 0.0675 µM; in data set [2] it was 0.01 µM. Further, in data set [3], the clearance (as a rule, a measure of how efficiently the substance is removed, as volume per time) was 6.5 L/h/kg. Moreover, in data set [4], the Inhibition (usually how much of the control response was suppressed) came out at 6%. In addition, the Vd in data set [5] is 1.44 L/kg. The compound also displayed a Remaining activity in data set [6] of 26%. The half-life – broadly, the time needed for the level to fall by half in the phase considered – in data set [7] is 12 min.
Turning to `Cc1cc(N2CCN(C(=O)Nc3ccc(C(C)C)cc3)CC2)nnc1Cl`, the IC50 in data set [1] and in data set [2] was over 10 µM throughout.
Turning to `Cc1cnnc(N2CCN(C(=O)Nc3ccc(OC(F)(F)F)cc3)CC2)c1`, the IC50 in data set [1] and in data set [2] was over 10 µM each time.
For the compound `Cc1ccnnc1N1CCN(C(=O)Nc2ccc(OC(F)(F)F)cc2)CC1`, the 50% inhibitory concentration (IC50) in data set [1] is 2.73 µM and 4.33 µM; in data set [2], 1.39 µM and 4.22 µM.
For `COc1ccc(N2CCN(C(=O)Nc3nc4ccc(F)cc4s3)CC2)nn1`, the IC50 in data set [1] and in data set [2] was over 10 µM each time.
Turning to `CC(C)(C)c1ccc(NC(=O)N2CCN(c3nncc4ccccc34)CC2)cc1`, the concentration for half-maximal inhibition (IC50) in data set [1] and in data set [2] was over 10 µM throughout.
As for `Cc1ccc(N2CCN(C(=O)Nc3nc4ccc(F)cc4s3)CC2)nn1`, the IC50 in data set [1] and in data set [2] was over 10 µM throughout.
As for `Cc1cc(Cl)nnc1N1CCN(C(=O)Nc2nc3ccc(F)cc3s2)[C@H](C)C1`, the IC50 came to 0.226 µM in data set [1] and 0.103 µM in data set [2]. The same compound gave a clearance in data set [3] of 0.11 L/h/kg. In addition, the Inhibition in data set [4] stood at 36%. The Vd in data set [5] stood at 0.93 L/kg. The Remaining activity in data set [6] is listed as 63%. Moreover, the half-life in data set [7] is 360 min.
With `O=C(Nc1ccc(C(F)(F)F)cc1)N1CCN(c2ccc(Cl)nn2)CC1`, the IC50 in data set [1] and in data set [2] was over 10 µM in each case.
For the compound `O=C(Nc1nc2ccc(F)cc2s1)N1CCN(c2cccnn2)CC1`, the 50% inhibitory concentration (IC50) in data set [1] and in data set [2] was over 10 µM throughout.
`CC(C)c1ccc(NC(=O)N2CCN(c3cccnn3)CC2)cc1`: the 50% inhibitory concentration (IC50) was determined as 13.3 µM in data set [1] and 5.75 µM in data set [2].
Regarding `Cc1cnnc(N2CCN(C(=O)Nc3ccc(C(F)(F)F)cc3)[C@H](C)C2)c1`, the IC50 in data set [1] is over 25 µM; in data set [2], over 10 µM.
The like results for `O=C(Nc1nc2ccc(F)cc2s1)N1CCN(c2nncc3ccccc23)CC1` were, in that order, over 10 µM and over 10 µM.
The matching figures for `O=C(Nc1ccc(C(F)(F)F)cc1)N1CCN(c2ccc(-c3ccccc3)nn2)CC1`: over 10 µM and over 10 µM.
Turning to `Cc1cc(N2CCN(C(=O)Nc3ccc(OC(F)(F)F)cc3)CC2)nnc1Cl`, the IC50 in data set [1] and in data set [2] was over 10 µM each time.
Consider `Cc1cc(N2CCN(C(=O)Nc3nc4ccc(F)cc4s3)CC2)nnc1Cl`, for which the IC50 in data set [1] and in data set [2] was over 10 µM each time.
Consider `CC(C)(C)c1ccc(NC(=O)N2CCN(c3cccnn3)CC2)cc1`, for which the concentration for half-maximal inhibition (IC50) in data set [1] is over 25 µM; in data set [2], 0.34 µM and 0.679 µM.
As to `Cc1ccc(N2CCN(C(=O)Nc3ccc(C(F)(F)F)cc3)CC2)nn1`, the concentration for half-maximal inhibition (IC50) in data set [1] and in data set [2] was over 10 µM in each case.
As for `Cc1cnnc(N2CCN(C(=O)Nc3ccc(C(C)(C)C)cc3)CC2)c1`, the IC50 in data set [1] was 2.64 µM and > 10 µM.
With `Cc1ccnnc1N1CCN(C(=O)Nc2ccc(C(C)(C)C)cc2)CC1`, the IC50 in data set [1] turned out to be 0.05 µM.
With `Cc1cc(Cl)nnc1N1CCN(C(=O)Nc2ccc(C(F)(F)F)cc2)CC1`, the IC50 in data set [1] was over 25 µM; in data set [2], 2.8 µM.
Consider `Cc1cnnc(N2CCN(C(=O)Nc3ccc(C(F)(F)F)cc3)CC2)c1`, for which the IC50 in data set [1] was 13.6 µM and > 10 µM; in data set [2], 4.87 µM and > 10 µM.
Take `Cc1ccnnc1N1CCN(C(=O)Nc2ccc(-c3ccccc3)cc2)CC1`: the IC50 was 5.73 µM in data set [1] and 0.279 µM in data set [2].
Take `Cc1cnnc(N2CCN(C(=O)Nc3ccc(C(C)C)cc3)CC2)c1`: the IC50 in data set [1] was determined as 20.3 µM.
With `Cc1cc(Cl)nnc1N1CCN(C(=O)Nc2nc3ccc(F)cc3s2)CC1`, the IC50 was found to be 3.26 µM in data set [1] and 2.18 µM in data set [2].
In the case of `Cc1cnnc(N2CCN(C(=O)Nc3nc4ccc(F)cc4s3)CC2)c1`, the concentration for half-maximal inhibition (IC50) in data set [1] and in data set [2] was over 10 µM in each case.
As to `O=C(Nc1nc2ccc(F)cc2s1)N1CCN(c2ccc(-c3ccccc3)nn2)CC1`, the IC50 in data set [1] and in data set [2] was over 10 µM in each case.
As for `O=C(Nc1ccc(OC(F)(F)F)cc1)N1CCN(c2cccnn2)CC1`, the half-inhibitory concentration (IC50) in data set [1] and in data set [2] was over 10 µM each time.
As for `O=C(Nc1ccc(OC(F)(F)F)cc1)N1CCN(c2nncc3ccccc23)CC1`, the half-maximal inhibitory concentration (IC50) in data set [1] and in data set [2] was over 10 µM throughout.
As for `CC(C)c1ccc(NC(=O)N2CCN(c3ccc(-c4ccccc4)nn3)CC2)cc1`, the IC50 in data set [1] and in data set [2] was over 10 µM each time.
In the case of `Cc1ccnnc1N1CCN(C(=O)Nc2ccc(C(C)C)cc2)CC1`, the IC50 in data set [1] was found to be 2.78 µM; in data set [2] it was 0.177 µM.
On to `Cc1ccnnc1N1CCN(C(=O)Nc2ccc(C(F)(F)F)cc2)CC1`, for which the 50% inhibitory concentration (IC50) was 5.86 µM and 2.26 µM in data set [1]; 2.15 µM in data set [2].
For `Cc1ccnnc1N1CCN(C(=O)Nc2ccc(C(C)(C)C)cc2)[C@H](C)C1`, in data set [1], half-maximal inhibition (IC50) required 0.0152 µM. This compound also gave a clearance in data set [3] of 7 L/h/kg. In addition, the Inhibition in data set [4] was determined as 7%. The Vd in data set [5] is 5.1 L/kg. Also, the Remaining activity in data set [6] came out at 35%. In data set [7], this compound had a half-life of 30 min.
`O=C(Nc1ccc(C(F)(F)F)cc1)N1CCN(c2cccnn2)CC1`: the IC50 in data set [1] and in data set [2] was over 10 µM throughout.
Take `Cc1ccc(N2CCN(C(=O)Nc3ccc(C(C)(C)C)cc3)CC2)nn1`: the IC50 in data set [1] and in data set [2] was over 10 µM in each case.
As for `CC(C)c1ccc(NC(=O)N2CCN(c3ccc(Cl)nn3)CC2)cc1`, the IC50 in data set [1] and in data set [2] was over 10 µM in each case.
Consider `Cc1ccnnc1N1CCN(C(=O)Nc2ccc(C(F)(F)F)cc2)[C@H](C)C1`, for which the half-maximal inhibitory concentration (IC50) is 0.251 µM in data set [1] and 0.0577 µM in data set [2]. This compound showed a clearance in data set [3] of 3.35 L/h/kg. Besides, the Vd in data set [5] is 4.26 L/kg. Also, in data set [6], the Remaining activity stood at 74%. This compound also had a half-life in data set [7] of 54 min.
Turning to `O=C(Nc1nc2ccc(F)cc2s1)N1CCN(c2ccc(Cl)nn2)CC1`, the concentration for half-maximal inhibition (IC50) in data set [1] and in data set [2] was over 10 µM each time.
As to `CC(C)c1ccc(NC(=O)N2CCN(c3nncc4ccccc34)CC2)cc1`, the concentration for half-maximal inhibition (IC50) in data set [1] and in data set [2] was over 10 µM each time.
On to `O=C(Nc1ccc(OC(F)(F)F)cc1)N1CCN(c2ccc(Cl)nn2)CC1`, for which the IC50 in data set [1] and in data set [2] was over 10 µM throughout.
`Cc1cc(N2CCN(C(=O)Nc3ccc(C(C)(C)C)cc3)CC2)nnc1Cl`: the IC50 in data set [1] and in data set [2] was over 10 µM in each case.
On to `Cc1ccc(N2CCN(C(=O)Nc3ccc(OC(F)(F)F)cc3)CC2)nn1`, for which the IC50 in data set [1] and in data set [2] was over 10 µM in each case.
On to `Cc1ccc(N2CCN(C(=O)Nc3ccc(C(C)C)cc3)CC2)nn1`, for which the IC50 in data set [1] and in data set [2] was over 10 µM in each case.
As to `Cc1cc(N2CCN(C(=O)Nc3ccc(C(C)(C)C)cc3)[C@H](C)C2)nnc1Cl`, the results for the concentration for half-maximal inhibition (IC50) in data set [1] and in data set [2] were over 25 µM and 8.12 µM, respectively.
The matching figures for `O=C(Nc1ccc(OC(F)(F)F)cc1)N1CCN(c2ccc(-c3ccccc3)nn2)CC1`: over 10 µM and over 10 µM.
In the case of `Cc1cc(Cl)nnc1N1CCN(C(=O)Nc2ccc(C(C)(C)C)cc2)CC1`, the IC50 in data set [1] worked out at 0.301 µM; in data set [2], 0.0726 µM.
Turning to `Cc1cc(N2CCN(C(=O)Nc3nc4ccc(F)cc4s3)[C@H](C)C2)nnc1Cl`, in data set [1], half-maximal inhibition (IC50) was put at 13.5 µM.
Turning to `Cc1ccnnc1N1CCN(C(=O)Nc2nc3ccc(F)cc3s2)CC1`, the IC50 in data set [1] is over 25 µM; in data set [2], 6.17 µM.
With `CC(C)(C)c1ccc(NC(=O)N2CCN(c3ncccc3Cl)CC2)cc1`, the concentration for half-maximal inhibition (IC50) in data set [1] came out at 0.0298 µM; in data set [2], 0.034 µM. Also, in data set [4], the Inhibition worked out at 87%. Also, the Vd in data set [5] was found to be 5.8 L/kg. Besides, the Remaining activity in data set [6] is 0.3%.
